Experimental data reported in ChEMBL document CHEMBL5696442, “Discovery of type II inhibitors of TGFβ-activated kinase 1 (TAK1) and mitogen-activated protein kinase kinase kinase kinase 2 (MAP4K2)” (J Med Chem, 2015).

Key:
[1] = molecular target: Proto-oncogene tyrosine-protein kinase Src (Homo sapiens, UniProt P12931); assay: Inhibition of SRC ACT labeling site in human A-375 cells at 5 uM by KiNativ Profiling analysis relative to control; assay type: cell-based
[2] = molecular target: TRAF2 and NCK-interacting protein kinase (Homo sapiens) (UniProt Q9UKE5); assay: Inhibition of ZC2/TNIK Lys1 labeling site in human A-375 cells at 0.5 uM by KiNativ Profiling analysis relative to control; assay type: cell-based
Sequence of TRAF2 and NCK-interacting protein kinase (Homo sapiens) (Q9UKE5 whole entry, looked up): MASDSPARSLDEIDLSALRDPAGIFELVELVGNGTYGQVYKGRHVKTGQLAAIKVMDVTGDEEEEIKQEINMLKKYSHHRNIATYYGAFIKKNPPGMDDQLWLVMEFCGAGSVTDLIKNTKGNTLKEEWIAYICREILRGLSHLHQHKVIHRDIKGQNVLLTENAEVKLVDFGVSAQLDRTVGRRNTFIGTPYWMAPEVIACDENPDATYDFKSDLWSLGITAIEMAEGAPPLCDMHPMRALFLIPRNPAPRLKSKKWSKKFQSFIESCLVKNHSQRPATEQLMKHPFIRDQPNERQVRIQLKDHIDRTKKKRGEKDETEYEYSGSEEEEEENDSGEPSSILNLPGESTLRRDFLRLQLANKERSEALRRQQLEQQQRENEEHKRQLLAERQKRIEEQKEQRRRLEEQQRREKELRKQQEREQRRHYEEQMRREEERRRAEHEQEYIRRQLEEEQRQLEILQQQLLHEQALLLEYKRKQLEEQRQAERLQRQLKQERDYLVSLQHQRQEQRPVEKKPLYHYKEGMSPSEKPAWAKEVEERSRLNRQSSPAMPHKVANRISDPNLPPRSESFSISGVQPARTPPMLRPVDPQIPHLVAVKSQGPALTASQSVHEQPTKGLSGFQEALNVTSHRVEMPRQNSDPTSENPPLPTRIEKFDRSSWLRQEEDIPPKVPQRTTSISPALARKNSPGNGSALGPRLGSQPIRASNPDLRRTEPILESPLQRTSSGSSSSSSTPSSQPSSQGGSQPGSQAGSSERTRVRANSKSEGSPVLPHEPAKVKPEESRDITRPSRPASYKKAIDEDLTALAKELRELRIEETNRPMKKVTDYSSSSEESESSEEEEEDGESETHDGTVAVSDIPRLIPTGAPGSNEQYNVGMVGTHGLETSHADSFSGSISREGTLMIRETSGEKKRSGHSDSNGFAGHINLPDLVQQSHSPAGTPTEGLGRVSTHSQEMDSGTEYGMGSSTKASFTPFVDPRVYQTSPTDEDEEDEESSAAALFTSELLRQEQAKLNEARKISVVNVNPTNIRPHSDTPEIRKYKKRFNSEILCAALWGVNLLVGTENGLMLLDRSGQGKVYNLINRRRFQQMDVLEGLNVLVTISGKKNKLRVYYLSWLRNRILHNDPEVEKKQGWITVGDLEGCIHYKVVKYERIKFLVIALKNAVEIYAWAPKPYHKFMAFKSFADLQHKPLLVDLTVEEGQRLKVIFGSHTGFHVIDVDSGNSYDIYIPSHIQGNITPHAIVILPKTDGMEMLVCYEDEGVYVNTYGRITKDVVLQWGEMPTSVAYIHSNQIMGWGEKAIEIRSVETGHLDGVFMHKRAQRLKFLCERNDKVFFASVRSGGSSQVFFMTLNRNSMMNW

[3] = molecular target: Serine/threonine-protein kinase B-raf (Homo sapiens, UniProt P15056); assay: Inhibition of BRAF (unknown origin) Lys2 labeling site by KiNativ Profiling analysis
Sequence of Serine/threonine-protein kinase B-raf (P15056 whole entry): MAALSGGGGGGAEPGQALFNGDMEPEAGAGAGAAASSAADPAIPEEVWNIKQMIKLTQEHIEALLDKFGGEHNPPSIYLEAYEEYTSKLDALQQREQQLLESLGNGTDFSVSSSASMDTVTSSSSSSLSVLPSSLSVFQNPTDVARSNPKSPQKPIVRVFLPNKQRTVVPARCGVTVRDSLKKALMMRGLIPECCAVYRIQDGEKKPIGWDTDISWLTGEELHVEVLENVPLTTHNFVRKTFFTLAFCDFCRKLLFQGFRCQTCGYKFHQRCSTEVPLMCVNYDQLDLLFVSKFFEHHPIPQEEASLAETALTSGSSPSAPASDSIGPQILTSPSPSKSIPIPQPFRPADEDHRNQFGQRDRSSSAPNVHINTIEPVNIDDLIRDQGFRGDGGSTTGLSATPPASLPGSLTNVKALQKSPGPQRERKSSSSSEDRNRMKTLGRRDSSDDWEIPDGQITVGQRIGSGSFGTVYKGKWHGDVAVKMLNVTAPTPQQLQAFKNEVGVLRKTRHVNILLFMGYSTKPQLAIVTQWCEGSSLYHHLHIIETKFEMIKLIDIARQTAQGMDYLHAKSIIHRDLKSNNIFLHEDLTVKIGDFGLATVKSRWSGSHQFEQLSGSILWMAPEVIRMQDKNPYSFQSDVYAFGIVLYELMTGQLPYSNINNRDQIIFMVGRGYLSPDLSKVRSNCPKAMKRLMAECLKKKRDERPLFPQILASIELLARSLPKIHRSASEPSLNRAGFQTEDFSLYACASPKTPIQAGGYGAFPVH

[4] = molecular target: T1, Serine/threonine-protein kinase TBK1 (Homo sapiens) (UniProt Q9UHD2); assay: Inhibition of TBK1 Lys2 labeling site in human A-375 cells at 0.5 uM by KiNativ Profiling analysis relative to control; assay type: cell-based
T1 sequence (whole entry): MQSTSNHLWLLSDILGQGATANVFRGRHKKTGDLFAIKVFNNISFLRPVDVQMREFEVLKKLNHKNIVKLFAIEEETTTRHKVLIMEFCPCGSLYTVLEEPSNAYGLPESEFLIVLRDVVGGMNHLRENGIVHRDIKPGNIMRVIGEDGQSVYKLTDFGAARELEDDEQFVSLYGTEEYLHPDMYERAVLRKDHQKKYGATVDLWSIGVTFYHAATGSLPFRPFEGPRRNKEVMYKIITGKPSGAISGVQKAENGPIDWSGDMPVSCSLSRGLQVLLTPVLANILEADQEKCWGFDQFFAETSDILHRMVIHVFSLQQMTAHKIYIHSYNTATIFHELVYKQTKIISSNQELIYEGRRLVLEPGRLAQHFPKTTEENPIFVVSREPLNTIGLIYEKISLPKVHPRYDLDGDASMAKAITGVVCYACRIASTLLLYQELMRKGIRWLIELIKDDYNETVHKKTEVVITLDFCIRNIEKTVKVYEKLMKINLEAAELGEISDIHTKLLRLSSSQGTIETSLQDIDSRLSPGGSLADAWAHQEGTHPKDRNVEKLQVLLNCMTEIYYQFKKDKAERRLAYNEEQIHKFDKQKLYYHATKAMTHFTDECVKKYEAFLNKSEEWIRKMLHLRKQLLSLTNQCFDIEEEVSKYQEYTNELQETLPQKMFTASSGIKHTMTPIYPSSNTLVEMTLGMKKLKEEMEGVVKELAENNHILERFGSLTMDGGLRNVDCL

[5] = molecular target: Ephrin type-B receptor 2 (Homo sapiens, UniProt P29323); assay: Inhibition of EphB2 (unknown origin) ACT labeling site by KiNativ Profiling analysis
Sequence of Ephrin type-B receptor 2 (P29323 whole entry, the tested form may be a part): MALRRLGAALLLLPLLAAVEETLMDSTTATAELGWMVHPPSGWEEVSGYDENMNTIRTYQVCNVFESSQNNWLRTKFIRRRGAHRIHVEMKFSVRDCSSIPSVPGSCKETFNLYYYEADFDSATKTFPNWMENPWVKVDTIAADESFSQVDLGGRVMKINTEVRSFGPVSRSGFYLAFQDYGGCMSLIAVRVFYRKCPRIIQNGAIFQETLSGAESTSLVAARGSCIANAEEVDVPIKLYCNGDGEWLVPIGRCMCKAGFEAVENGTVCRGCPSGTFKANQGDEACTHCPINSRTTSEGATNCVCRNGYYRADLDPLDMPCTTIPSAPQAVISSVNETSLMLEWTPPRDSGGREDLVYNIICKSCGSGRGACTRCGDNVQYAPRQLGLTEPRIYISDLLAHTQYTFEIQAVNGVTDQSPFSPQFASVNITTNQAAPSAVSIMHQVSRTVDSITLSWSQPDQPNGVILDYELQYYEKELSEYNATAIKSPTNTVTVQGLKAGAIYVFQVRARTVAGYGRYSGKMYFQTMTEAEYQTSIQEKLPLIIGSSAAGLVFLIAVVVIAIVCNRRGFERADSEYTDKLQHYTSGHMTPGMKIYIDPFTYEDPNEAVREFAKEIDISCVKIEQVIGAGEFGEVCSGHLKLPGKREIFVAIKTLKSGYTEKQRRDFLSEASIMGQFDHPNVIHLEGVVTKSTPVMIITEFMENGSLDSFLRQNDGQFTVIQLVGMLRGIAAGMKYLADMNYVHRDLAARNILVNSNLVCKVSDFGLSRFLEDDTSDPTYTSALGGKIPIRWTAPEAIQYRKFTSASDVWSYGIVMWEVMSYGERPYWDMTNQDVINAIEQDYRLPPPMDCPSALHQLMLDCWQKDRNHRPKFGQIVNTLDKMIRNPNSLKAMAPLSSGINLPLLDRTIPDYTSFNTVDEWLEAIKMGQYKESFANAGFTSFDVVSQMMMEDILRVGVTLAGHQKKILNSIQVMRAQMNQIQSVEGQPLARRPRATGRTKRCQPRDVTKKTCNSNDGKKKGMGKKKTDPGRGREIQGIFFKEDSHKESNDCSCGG

[6] = molecular target: Casein kinase II subunit alpha (Homo sapiens) (UniProt P68400); assay: Inhibition of CK2a1 Protein Kinase Domain in human A-375 cells at 0.05 uM by KiNativ Profiling analysis relative to control; assay type: cell-based
Sequence of Casein kinase II subunit alpha (Homo sapiens) (P68400 whole entry, looked up, the tested form may be a part): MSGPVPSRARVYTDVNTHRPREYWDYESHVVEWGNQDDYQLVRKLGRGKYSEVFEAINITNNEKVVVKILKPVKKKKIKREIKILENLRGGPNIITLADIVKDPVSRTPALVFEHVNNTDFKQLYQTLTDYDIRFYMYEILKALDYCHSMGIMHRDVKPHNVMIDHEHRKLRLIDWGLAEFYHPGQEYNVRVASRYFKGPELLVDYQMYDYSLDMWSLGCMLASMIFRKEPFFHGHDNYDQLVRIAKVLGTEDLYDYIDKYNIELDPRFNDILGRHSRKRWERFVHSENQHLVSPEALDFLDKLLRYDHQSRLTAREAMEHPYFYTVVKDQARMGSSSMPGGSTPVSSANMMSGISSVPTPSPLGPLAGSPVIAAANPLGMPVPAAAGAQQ

[7] = molecular target: T2, Mitogen-activated protein kinase kinase kinase 2 (Homo sapiens) (UniProt Q9Y2U5); assay: Inhibition of MAP3K2 Lys1 labeling site harbouring ELAVKQVQFDPDSPETSKEVNALECEIQLLK in human A-375 cells at 5 uM by KiNativ Profiling analysis relative to control; assay type: cell-based
T2 sequence (whole entry): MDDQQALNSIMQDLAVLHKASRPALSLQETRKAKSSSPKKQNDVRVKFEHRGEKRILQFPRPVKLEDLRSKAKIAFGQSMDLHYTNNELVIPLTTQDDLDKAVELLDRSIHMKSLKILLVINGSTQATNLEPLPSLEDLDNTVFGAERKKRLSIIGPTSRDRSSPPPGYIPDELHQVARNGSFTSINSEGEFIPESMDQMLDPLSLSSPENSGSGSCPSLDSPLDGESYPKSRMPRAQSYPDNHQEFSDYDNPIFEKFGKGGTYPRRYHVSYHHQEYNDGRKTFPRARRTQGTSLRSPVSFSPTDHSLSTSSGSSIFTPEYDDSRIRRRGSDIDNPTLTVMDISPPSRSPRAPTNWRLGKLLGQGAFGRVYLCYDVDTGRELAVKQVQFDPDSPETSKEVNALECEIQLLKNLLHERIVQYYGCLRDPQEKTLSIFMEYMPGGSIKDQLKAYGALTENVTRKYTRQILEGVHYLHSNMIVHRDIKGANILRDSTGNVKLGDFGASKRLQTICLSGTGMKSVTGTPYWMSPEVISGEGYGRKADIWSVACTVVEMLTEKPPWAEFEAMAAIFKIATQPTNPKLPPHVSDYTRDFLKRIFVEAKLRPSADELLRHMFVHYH

[8] = molecular target: Serine/threonine-protein kinase Nek6 (Homo sapiens) (UniProt Q9HC98); assay: Inhibition of NEK6 Lys2 labeling site in human A-375 cells at 0.5 uM by KiNativ Profiling analysis relative to control; assay type: cell-based
Sequence of Serine/threonine-protein kinase Nek6 (Homo sapiens) (Q9HC98 whole entry): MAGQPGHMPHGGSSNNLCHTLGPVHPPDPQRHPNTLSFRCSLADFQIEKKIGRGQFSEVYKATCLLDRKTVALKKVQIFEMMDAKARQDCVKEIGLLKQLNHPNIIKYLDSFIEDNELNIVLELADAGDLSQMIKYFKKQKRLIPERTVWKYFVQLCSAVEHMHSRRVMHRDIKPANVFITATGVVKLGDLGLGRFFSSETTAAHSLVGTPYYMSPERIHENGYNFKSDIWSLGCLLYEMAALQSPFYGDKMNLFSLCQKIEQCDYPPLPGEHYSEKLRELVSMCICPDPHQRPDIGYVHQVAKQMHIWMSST

[9] = molecular target: Calcium/calmodulin-dependent protein kinase type 1 (Homo sapiens) (UniProt Q14012); assay: Inhibition of CaMK1a Lys1 labeling site in human A-375 cells at 0.05 uM by KiNativ Profiling analysis relative to control; assay type: cell-based
Sequence of Calcium/calmodulin-dependent protein kinase type 1 (Homo sapiens) (Q14012 whole entry, looked up): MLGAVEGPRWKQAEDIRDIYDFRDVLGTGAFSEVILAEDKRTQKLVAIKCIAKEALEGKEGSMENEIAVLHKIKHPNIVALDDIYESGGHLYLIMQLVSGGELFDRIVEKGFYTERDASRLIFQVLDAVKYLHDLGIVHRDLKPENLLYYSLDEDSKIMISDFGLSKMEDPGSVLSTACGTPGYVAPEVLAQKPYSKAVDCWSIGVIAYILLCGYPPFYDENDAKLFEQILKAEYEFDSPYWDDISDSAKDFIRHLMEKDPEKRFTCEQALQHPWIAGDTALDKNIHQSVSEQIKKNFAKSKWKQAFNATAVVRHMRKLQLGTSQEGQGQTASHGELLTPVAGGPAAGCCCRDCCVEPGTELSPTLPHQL

[10] = molecular target: T3, Aurora kinase A (Homo sapiens) (UniProt O14965); assay: Inhibition of AurA ATP Loop labeling site in human A-375 cells at 5 uM by KiNativ Profiling analysis relative to control; assay type: cell-based
T3 sequence (whole entry): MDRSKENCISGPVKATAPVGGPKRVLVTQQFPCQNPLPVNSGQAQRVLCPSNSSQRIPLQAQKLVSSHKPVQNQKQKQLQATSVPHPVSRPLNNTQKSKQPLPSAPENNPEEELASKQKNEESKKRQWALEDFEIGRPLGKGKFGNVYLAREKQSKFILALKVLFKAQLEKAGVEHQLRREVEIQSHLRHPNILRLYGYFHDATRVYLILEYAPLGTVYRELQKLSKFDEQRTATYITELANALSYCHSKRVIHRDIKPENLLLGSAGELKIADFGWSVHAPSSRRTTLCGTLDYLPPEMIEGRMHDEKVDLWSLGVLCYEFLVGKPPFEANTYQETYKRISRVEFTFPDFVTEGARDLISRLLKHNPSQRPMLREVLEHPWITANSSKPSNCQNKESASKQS
Summary of the method: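 Live A375 melanoma cells were treated with compound at 5 or 0.5 μM, then lysed. The lysates were labeled with a lysine-reactive ATP or ADP-biotin probe. Kinase protection from probe labeling was measured by KiNativ.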

Sequence of Proto-oncogene tyrosine-protein kinase Src (P12931 2-536 limits assumed): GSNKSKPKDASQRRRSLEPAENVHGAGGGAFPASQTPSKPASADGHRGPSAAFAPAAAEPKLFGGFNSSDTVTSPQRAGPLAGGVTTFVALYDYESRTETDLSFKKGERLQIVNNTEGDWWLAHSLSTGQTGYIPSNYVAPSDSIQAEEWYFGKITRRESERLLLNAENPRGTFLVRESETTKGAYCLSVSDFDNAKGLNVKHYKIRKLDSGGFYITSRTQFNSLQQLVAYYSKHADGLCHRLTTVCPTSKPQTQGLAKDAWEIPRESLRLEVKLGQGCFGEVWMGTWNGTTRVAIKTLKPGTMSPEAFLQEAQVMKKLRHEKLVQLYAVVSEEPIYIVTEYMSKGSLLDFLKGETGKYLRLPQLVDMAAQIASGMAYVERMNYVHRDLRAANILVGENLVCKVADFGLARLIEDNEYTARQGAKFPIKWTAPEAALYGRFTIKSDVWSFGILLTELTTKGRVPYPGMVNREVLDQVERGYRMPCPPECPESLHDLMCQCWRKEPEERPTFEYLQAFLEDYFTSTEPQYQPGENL

Row | SMILES | inhibition [1] [%] | inhibition [2] [%] | IC50 [3] [nM] | inhibition [4] [%] | IC50 [5] [nM] | inhibition [6] [%] | inhibition [7] [%] | inhibition [8] [%] | inhibition [9] [%] | inhibition [10] [%]
1 | CCN1CCN(Cc2ccc(NC(=O)c3ccc(C)c(Oc4ccnc5[nH]ccc45)c3)cc2C(F)(F)F)CC1 | 89.6 | 77.9 | > 10000 | 35.7 | 672 | -4.1 | 44.4 | 7.8 | 34.9 | 31.4
2 | CCN1CCN(Cc2ccc(NC(=O)c3ccc(C)c(/C=C/c4cnc5[nH]ccc5c4OC)c3)cc2C(F)(F)F)CC1 | > 99 | 74.9 | > 10000 | 16.9 | 75 | 11.4 | 60.6 | 10.7 | 21.5 | 48.5
